Compound activity (PubChem)
A selection: hits, their analogues and other compounds. The true share with any hit is near 4.3%.
RBBP9 inhibitor – blocks human serine hydrolase RBBP9; O75884; inhibition, % at 7.94 µM; 0.2% of 220,000 active; recombinant RBBP9, FP-Rh probe fluorescence polarization;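 active = inhibition above the campaign mean of all tested compounds plus 3 SD, cut at about 14% in these data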;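 note: plate controls were DMSO wells with RBBP9 for no effect and wells lacking RBBP9 protein for full effect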
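Assay system: recombinant human RBBP9; Reagent: Serine-hydrolase probe FP-Rh, 375 nM pre-mixing; Doses: 7.94 µM single dose, 0.794% DMSO; Incubation: 30 min then 45 min, 25 °C; Detection: fluorescence polarization (mP), excitation 525 nm, emission 598 nm; Evaluation: percent inhibition from mP, scaled between DMSO and no-protein wells.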
SUMO HTRF inh – blocks human SUMOylation mediated by UBC9 | P63279 | HTRF SUMOylation assay, SAE1/SAE2 + UBC9, in vitro | inhibition, % at 35 µM | 0.36% of 290,000 active | AID 2006; in the data active = inhibition above about 50%, passing the limit was not always enough
ALR H2O2 inh – blocks human ALR sulfhydryl oxidase activity. purified ALR, DTT oxidation, H2O2 HRP-luminol luminescence. AID 485317. inhibition, % (test concentration not listed). 3.8% of 290,000 active. P55789;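 active = mean replicate inhibition above about 79%, with every replicate also reaching it, limit read from the data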
UBC13 inh – inhibitors of human UBC13 polyubiquitin chain formation; TR-FRET; 0.47% of 330,000 active; inhibition, % at 20 µM; AID 485273; in the data active = inhibition above about 45%, passing the limit was not always enough
Rin1-Abl PPI inh – human Rin1-Abl interaction inhibition; P00519+Q13671; TR-FRET Rin1/Abl binding, biochemical; inhibition, % at 7.35 µM; 0.4% of 360,000 active; AID 588664; in the data active = inhibition above about 5%, passing the limit was not always enough
PREPL inh – inhibits the human prolyl oligopeptidase-like enzyme; Q4J6C6; recombinant PREPL, fluorescence polarization activity-based probe; inhibition, % at 5.96 µM; 0.68% of 320,000 active; in the data active = inhibition above about 43%;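 note: 0% = enzyme with DMSO and 100% = wells lacking enzyme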
Rin1 Abl conf – Rin1-Abl interaction inhibition confirmation; shares compounds with Rin1-Abl PPI inh; TR-FRET Rin1-Abl binding, purified proteins; inhibition, % at 7.35 µM; 49% of 1,300 active; AID 602124
GFP quench – counter-screen for Rin1-Abl inhibitors: GFP fluorescence quenchers. shares compounds with Rin1-Abl PPI inh. inhibitors/quenchers counterscreen. inhibition, % at 6.75 µM. 8.5% of 1,300 active;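 note: ABL1-eGFP fusion protein alone without its partner RIN1-SBP; 0% = protein with vehicle and 100% = wells lacking protein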
GFP quench dose – GFP fluorescence interference dose response; GFP fluorescence interference/quenching counterscreen; IC50, µM; 230 tested, under 10 active; shares compounds with Rin1-Abl PPI inh; call rule not given here;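 note: ABL1-eGFP fusion protein alone without its RIN1 binding partner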
* marks the source's active call; other numbers are inactive results; ? = inconclusive; nt = no result given. Cut-off read from the data, not from the text of the source, unless noted: active = inhibition above about 6.5%; inactive = the rest.

SMILES	RBBP9 inhibitor	SUMO HTRF inh	ALR H2O2 inh	UBC13 inh	Rin1-Abl PPI inh	PREPL inh	Rin1 Abl conf	GFP quench	others
COc1cccc(CC(=O)Nc2ccc(S(=O)(=O)N3CCCCC3)cc2)c1	nt	nt	-2	10	8.9*	21	5	0
CCOC(=O)N1CCN(c2ccccc2OC)CC1	-3	11	-4	-1	0	-2	nt	nt
COc1cccc(Cn2nnc(C(=O)NCc3ccc4c(c3)OCO4)c2N)c1	-4	9	-1	2	9.1*	-1	7.3*	-1
Cc1ccc(S(=O)(=O)NN2C(=O)c3ccccc3NC2c2ccccc2F)cc1 (centres undefined)	nt	-7	-2	10	13*	-32	-2	-5
O=c1[nH]c(CSc2ccccn2)nc2c1oc1ccccc12	-1	5	-15	-5	9.9*	-1	-4	1
CCCc1cc(N2CCN(c3ccccn3)CC2)n2nc(C)c(-c3ccccc3)c2n1	-6	-4	nt	31	8.1*	9	0	0
O=C(CCNC(=O)c1ccc(Br)cc1)NCc1ccncc1	nt	nt	-3	2	10*	-45	3	1
CN(CCc1ccccc1)C(=O)c1ccc(NC(=O)Cc2cccc(NC(=O)C3CCN(C(=O)C4CCCC4)CC3)c2)cc1	nt	nt	nt	nt	12*	nt	16*	0
Cc1[nH]n(-c2ccccc2)c(=O)c1-c1ccccc1	8	-8	70	-1	-2	5	nt	nt
CN1CCN(C(=O)c2cccc(-c3cc(O)c4ncccc4c3)c2)CC1	nt	nt	2	17	26*	24	33*	7.4*
CCOC(=O)N1CCN(C(=O)CSc2nnc(Cc3cccn3C)n2CCc2ccccc2)CC1	-13	-7	7	7	5.7*	13	-1	-1
COCCCNc1nc(-c2ccc(Cl)cc2)nc2ccccc12	nt	3	0	3	0	4	nt	nt
c1ccc(COc2ncnc3c2ncn3CCCNCCN2CCOCC2)cc1	nt	nt	nt	nt	0	nt	nt	nt
CCOC(=O)c1cc(NC(=O)COC)ccc1O	-9	10	0	-4	nt	6	nt	nt
CN1CCc2cccc3c2[C@@H]1Cc1ccc(O)c(O)c1-3	12	1	nt	7	17*	14	12*	13*
CN(C)c1cccc(CNC(=O)c2ccc3nc([C@@H]4O[C@H](CO)[C@H](O)[C@H](O)[C@H]4O)[nH]c3c2)c1	nt	nt	nt	nt	14*	nt	-1	-1
CCN1CCN(C(=O)C(NS(=O)(=O)c2ccc3nc(C)sc3c2)C(C)C)CC1 (centres undefined)	-2	13	92*	3	8.1*	2	1	0
Oc1ccc(/C=N/Nc2ccnc3cc(Cl)ccc23)c(O)c1O	nt	4	2	-13	24*	26	26*	7.5*
COc1ccc(/C=N/Nc2nnc(Cc3ccc(OC)c(OC)c3)c(=O)[nH]2)cc1OC	-5	18	0	-7	-5	3	nt	nt
CC(=O)C1(C)C(=O)N(c2ccc(F)cc2)C(=O)N1c1ccc(F)cc1 (centres undefined)	nt	nt	nt	nt	3	nt	nt	nt
O=C(Nc1cccc(Cl)c1)c1ccc2sc([C@H]3C[C@H](O)[C@@H](CO)O3)nc2c1	nt	nt	nt	nt	3	nt	nt	nt
COc1ccc(NC(=O)Nc2cc(C)ccc2OC)cc1	0	0	-6	7	5.9*	8	-1	-2
CC1(c2nnc(-c3ccncc3)o2)CC(c2c(Cl)cccc2Cl)=NO1 (centres undefined)	nt	6	-2	4	38*	-12	27*	0
O=S(=O)(c1ccc(Cl)cc1)N1CCC2(CC1)OCCO2	nt	5	-2	-9	12*	7	0	-2
O=C(CCCOc1ccccc1)N1CCN(S(=O)(=O)c2ccc(Cl)cc2)CC1	nt	nt	1	3	1	-1	nt	nt
SMILES	RBBP9 inhibitor	SUMO HTRF inh	ALR H2O2 inh	UBC13 inh	Rin1-Abl PPI inh	PREPL inh	Rin1 Abl conf	GFP quench	others
Cc1ccc(CC(=O)N2CCC(c3nc4c(nnn4Cc4ccccc4)c(=O)[nH]3)CC2)cc1	-7	-13	-10	10	8.8*	2	7.1*	-1
Fc1ccc(N=Cc2ccc[nH]2)cc1	nt	-6	-6	0	-1	-1	nt	nt
CN1C[C@@H]2[C@@H]3C(=O)N(Cc4ccccc4)C(=O)[C@@H]3[C@](Cc3ccccc3)(C1=O)N2C(=O)c1ccc(C(F)(F)F)cc1	nt	nt	nt	nt	4	nt	nt	nt
O=C(NCCc1ccc(Cl)cc1)C1CC(=O)N(C2CCCC2)C1 (centres undefined)	nt	0	-3	8	15*	16	-1	2
N=C1SC(CC(=O)Nc2ccc([N+](=O)[O-])cc2)C(=O)N1c1ccccc1 (centres undefined)	0	5	-11	-5	0	-18	nt	nt
CC(=O)NC(c1ccco1)c1cc(Cl)c2cccnc2c1O (centres undefined)	nt	nt	nt	nt	11*	nt	11*	3
COc1ccc(S(=O)(=O)N2CCN(c3ncccn3)CC2)cc1	nt	nt	-12	4	-1	-23	nt	nt
Cn1c(CNC(=O)C(Cc2ccccc2)NC(=O)c2cccc(F)c2)cc(=O)n(C)c1=O (centres undefined)	nt	-11	-1	-3	-1	0	nt	nt
COc1ccc(OC)c(Nc2c3ccccc3nc3ccccc23)c1	nt	8	?	-69	-10	34	nt	nt
O=C(Cc1n[nH]c(=O)c2ccccc12)Nc1ccc(-c2nnc3n2CCCCC3)cc1	9	16	-11	4	6	-4	nt	nt
O=C1C(=O)c2cccnc2-c2ncccc21	nt	nt	nt	nt	50*	nt	49*	1	GFP quench dose=>67
COc1ccc(C2=C(C)C(N3CCN(C(=O)c4ccco4)CC3)=NS2(=O)=O)cc1	nt	22	-1	8	-2	2	nt	nt
COc1ccc(NS(=O)(=O)c2ccc3c(c2)[C@H]2C=CC[C@H]2[C@@H](c2ccc(C(=O)O)cc2)N3)cc1	nt	54*	-11	-3	9.2*	33	9.5*	17*
COc1ccc(F)cc1C(=O)C1CCCN(Cc2cn(C)c3ccccc23)C1 (centres undefined)	-12	-10	-4	11	9.9*	19	1	-2
Cn1c(=O)c2cc(NC(=O)CCc3cccnc3)ccc2n1Cc1cccc(C(F)(F)F)c1	nt	nt	nt	nt	0	nt	nt	nt
N#Cc1ccccc1OCC(=O)Nc1ccc2c(c1)OCO2	nt	nt	nt	nt	-2	nt	nt	nt
O=C(CC1SCCNC1=O)Nc1cc(Cl)cc(Cl)c1 (centres undefined)	-9	-3	-12	7	11*	-15	17*	0	GFP quench dose=>68
